Experimental data as given in ChEMBL document CHEMBL4342435, “Synthesis of novel 4-Boc-piperidone chalcones and evaluation of their cytotoxic activity against highly-metastatic cancer cells” (Bioorg Med Chem Lett, 2020).
≈ marks a conversion by molar mass, not a printed value. Calls of active or inactive are those of the source. The rule behind the calls is not given here.

What was measured:
LoVo = assay: Growth inhibition of human LoVo cells incubated for 72 hrs by CellTiter-Glo luminescent cell viability; assay type: functional
COLO 205 [1] = assay: Growth inhibition of human COLO205 cells incubated for 72 hrs by CellTiter-Glo luminescent cell viability; assay type: functional; conditions: COLO 205, 72 h
[2] = Cytotoxicity against human CCD-18Co cells assessed as reduction in cell viability incubated for 72 hrs by CellTiter-Glo luminescent cell viability; assay type: cell-based
[3] = Selectivity index, ratio of GI50 for human CCD-18Co cells to GI50 for human LoVo cells
[4] = Selectivity index, ratio of GI50 for human CCD-18Co cells to GI50 for human COLO205 cells
PC-3 [5] = assay: Growth inhibition of human PC3 cells incubated for 48 hrs by MTS assay; assay type: functional; conditions: PC-3, 48 h
Procedure, shortened: (§1)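 MTS viability on PC3 and 22RV1 prostate cancer cells after 48h incubation. […] DMSO control. Triplicates (N=3). One-way ANOVA with Dunnett's test, mean ± SEM, P<0.05.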

CWR22R [6] = assay: Growth inhibition of human 22Rv1 cells incubated for 48 hrs by MTS assay; assay type: functional; conditions: 22Rv1, 48 h; procedure, shortened: as §1
CWR22R [7] = assay: Antiproliferative activity human 22Rv1 cells assessed as reduction in Ki67 protein level at GI50 incubated for 48 hrs by DAPI staining based immunofluorescence assay; assay type: functional, cell-based
COLO 205 [8] = assay: Induction of apoptosis in human COLO205 cells at GI50 incubated for 24 hrs by Annexin V-FITC/Hoechst/propidium iodide staining based cell counting method (reference value: 10.7%); assay type: functional
COLO 205 [9] = assay: Induction of apoptosis in human COLO205 cells assessed as activation of caspases 7 at GI50 by fluorescent inhibitor probe FAM-DEVD-FMK staining based fluorescence assay (reference value: 15.3%); assay type: functional; set-up: scale not given: the % may be the effect or the level left
Procedure, shortened: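 COLO-205 cells treated at the concentrations listed in the GI50 table. Active caspases 3 and 7 labelled with the fluorescent inhibitor probe FAM-DEVD-FMK and read by flow cytometry. Untreated negative control, camptothecin positive control. Triplicate (N=3), P<0.05 versus vehicle.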

[10] = Inhibition of TNFalpha-induced NFkappaB activation in human HEK293 cells preincubated for 16 hrs followed by TNFalpha addition and measured after 6 hrs by luminescence based assay; assay type: cell-based
PC-3 [11] = assay: Antiproliferative activity human PC3 cells assessed as reduction in Ki67 protein level at GI50 incubated for 48 hrs by DAPI staining based immunofluorescence assay; assay type: functional, cell-based

SMILES | GI50 (LoVo) | GI50 (COLO 205 [1]) | GI50 at 72 h [2] | RatioGI50 [3] | RatioGI50 [4] | GI50 (PC-3 [5]) | GI50 (CWR22R [6]) | Activity (CWR22R [7]) | Activity (COLO 205 [8]) | Activity (COLO 205 [9]) | IC50 [10] | Activity (PC-3 [11])
CC(C)(C)OC(=O)N1C/C(=C\c2ccccc2)C(=O)/C(=C/c2ccccc2)C1 | 6.1 µg/mL (≈ 16.2 µM) | 34.7 µg/mL (≈ 92.4 µM) | 12.4 µg/mL (≈ 33 µM) | 2 | 0.4 | – | – | – | – | – | – | –
COc1cc(/C=C2\CN(C(=O)OC(C)(C)C)C/C(=C\c3ccc(O)c(OC)c3)C2=O)ccc1O | 9.6 µg/mL (≈ 20.5 µM) | 27.4 µg/mL (≈ 58.6 µM) | 18.3 µg/mL (≈ 39.1 µM) | 1.9 | 0.7 | – | – | – | – | – | – | –
COc1cc(/C=C/C(=O)/C=C/c2ccc(O)c(OC)c2)ccc1O | 10 µg/mL (≈ 30.6 µM) | 19.4 µg/mL (≈ 59.4 µM) | 15.1 µg/mL (≈ 46.3 µM) | 1.5 | 0.8 | 24.8 µg/mL (≈ 76 µM) | 22.7 µg/mL (≈ 69.6 µM) | Active | – | – | – | –
CC(C)(C)OC(=O)N1C/C(=C\c2ccccc2C(F)(F)F)C(=O)/C(=C/c2ccccc2C(F)(F)F)C1 | 4.6 µg/mL (≈ 8.99 µM) | 4.5 µg/mL (≈ 8.8 µM) | 7.6 µg/mL (≈ 14.9 µM) | 1.7 | 1.7 | – | – | – | 35% | 31.5% | 27.2 µg/mL (≈ 53.2 µM) | –
CC(=O)O[C@@]12CO[C@@H]1C[C@H](O)[C@@]1(C)C(=O)[C@H](O)C3=C(C)[C@@H](OC(=O)[C@H](O)[C@@H](NC(=O)OC(C)(C)C)c4ccccc4)C[C@@](O)([C@@H](OC(=O)c4ccccc4)[C@H]21)C3(C)C [DOCETAXEL ANHYDROUS] | – | – | – | – | – | 0.009 µg/mL (≈ 0.0111 µM) | 0.006 µg/mL (≈ 0.00743 µM) | Active | – | – | – | Active
COc1cc(/C=C/C(=O)CC(=O)/C=C/c2ccc(O)c(OC)c2)ccc1O [CURCUMIN] | 4.3 µg/mL (≈ 11.7 µM) | 12.7 µg/mL (≈ 34.5 µM) | 7.2 µg/mL (≈ 19.5 µM) | – | – | 13.8 µg/mL (≈ 37.5 µM) | 14.3 µg/mL (≈ 38.8 µM) | Active | – | – | 7.7 µg/mL (≈ 20.9 µM) | Active
CC(C)(C)OC(=O)N1C/C(=C\c2ccc(O)cc2)C(=O)/C(=C/c2ccc(O)cc2)C1 | 3.5 µg/mL (≈ 8.59 µM) | 20.9 µg/mL (≈ 51.3 µM) | 6.4 µg/mL (≈ 15.7 µM) | 1.8 | 0.3 | 22.9 µg/mL (≈ 56.2 µM) | 17.1 µg/mL (≈ 42 µM) | Active | – | – | – | Active
CC[C@@]1(O)C(=O)OCc2c1cc1n(c2=O)Cc2cc3ccccc3nc2-1 [CAMPTOTHECIN] | – | – | – | – | – | – | – | – | 37.3% | 59.3% | – | –
COc1ccc(/C=C2\CN(C(=O)OC(C)(C)C)C/C(=C\c3ccc(OC)cc3OC)C2=O)c(OC)c1 | 2 µg/mL (≈ 4.04 µM) | 0.84 µg/mL (≈ 1.7 µM) | 1.2 µg/mL (≈ 2.42 µM) | – | 1.4 | – | – | – | 62% | 35.7% | – | –
CC(C)(C)OC(=O)N1C/C(=C\c2cccc(O)c2)C(=O)/C(=C/c2cccc(O)c2)C1 | 4.1 µg/mL (≈ 10.1 µM) | 11.7 µg/mL (≈ 28.7 µM) | 6.4 µg/mL (≈ 15.7 µM) | 1.6 | 0.5 | – | – | – | – | – | – | –
